Converted amounts (≈) assume the structure as drawn. The source made the active and inactive calls. The rule behind the calls is not given here.
Experiments:
[1] = target: T1, Sodium/glucose cotransporter 2 (Homo sapiens, UniProt P31639); assay: Inhibition of human SGLT2 expressed in COS7 cells assessed as reduction of [14C]-AMG uptake; format: cell-based, COS-7
T1 sequence (P31639 whole entry): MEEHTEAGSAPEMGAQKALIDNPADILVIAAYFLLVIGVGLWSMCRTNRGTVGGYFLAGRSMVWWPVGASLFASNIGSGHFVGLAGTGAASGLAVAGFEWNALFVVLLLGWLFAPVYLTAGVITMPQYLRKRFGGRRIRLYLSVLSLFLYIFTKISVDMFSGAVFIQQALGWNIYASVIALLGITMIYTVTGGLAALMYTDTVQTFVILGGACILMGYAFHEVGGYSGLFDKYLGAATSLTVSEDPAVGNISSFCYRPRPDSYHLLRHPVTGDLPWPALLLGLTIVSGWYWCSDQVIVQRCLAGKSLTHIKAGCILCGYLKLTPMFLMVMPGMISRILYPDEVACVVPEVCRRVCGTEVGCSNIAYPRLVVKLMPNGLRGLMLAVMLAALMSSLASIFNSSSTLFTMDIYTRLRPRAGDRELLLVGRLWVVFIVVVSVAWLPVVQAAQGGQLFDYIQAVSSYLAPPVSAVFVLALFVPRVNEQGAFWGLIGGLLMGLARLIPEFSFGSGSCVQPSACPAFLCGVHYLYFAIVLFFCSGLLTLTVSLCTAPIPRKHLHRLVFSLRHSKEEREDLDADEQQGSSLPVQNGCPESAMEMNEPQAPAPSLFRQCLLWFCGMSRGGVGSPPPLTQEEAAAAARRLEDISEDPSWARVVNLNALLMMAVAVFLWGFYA

[2] = Solubility of the compound in distilled water; format: physicochemical
Outline: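 Solubility measured in distilled water, with filtrate concentration quantified by HPLC.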

[3] = target: T2, Sodium/glucose cotransporter 2 (Rattus norvegicus, UniProt P53792); assay: Inhibition of rat SGLT2 expressed in COS7 cells assessed as reduction of [14C]-AMG uptake; format: cell-based, COS-7
T2 sequence (P53792 whole entry): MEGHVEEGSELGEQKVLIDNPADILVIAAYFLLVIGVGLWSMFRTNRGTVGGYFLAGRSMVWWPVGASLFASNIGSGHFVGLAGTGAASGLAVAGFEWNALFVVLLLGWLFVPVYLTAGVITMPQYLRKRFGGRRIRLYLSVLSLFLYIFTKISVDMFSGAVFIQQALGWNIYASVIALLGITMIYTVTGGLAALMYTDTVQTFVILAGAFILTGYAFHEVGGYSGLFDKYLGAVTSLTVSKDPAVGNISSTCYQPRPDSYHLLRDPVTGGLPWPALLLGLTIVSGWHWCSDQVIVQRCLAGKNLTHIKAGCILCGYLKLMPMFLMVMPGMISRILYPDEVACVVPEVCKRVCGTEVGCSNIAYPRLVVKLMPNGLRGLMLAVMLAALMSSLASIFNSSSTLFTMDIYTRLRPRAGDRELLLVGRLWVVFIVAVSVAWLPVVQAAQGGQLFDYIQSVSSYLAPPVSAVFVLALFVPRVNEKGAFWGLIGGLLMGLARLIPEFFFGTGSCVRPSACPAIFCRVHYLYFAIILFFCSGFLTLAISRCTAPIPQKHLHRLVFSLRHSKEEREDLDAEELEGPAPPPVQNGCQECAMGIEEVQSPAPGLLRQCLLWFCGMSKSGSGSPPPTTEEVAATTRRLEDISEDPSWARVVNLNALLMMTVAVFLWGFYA

[4] = Metabolic stability of the compound in rat intestinal microsomes assessed as compound remaining at 50 uM after 30 mins; format: ADME, Intestine; details: for Stability: microsomes, 0.5 h, 50 µM
Outline: (§1)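 50 µM final compound incubated at 37 °C with 0.8 mg/mL rat intestinal microsomes, 1 mg/mL NADPH, 50 mM ammonium acetate (pH 5.0) and 10 mM MgCl2. Levels measured by LC–MS at 0, 30 and 60 min; reported as % remaining relative to 0 min.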

[5] = Metabolic stability of the compound in rat intestinal microsomes assessed as compound remaining at 50 uM after 60 mins; format: ADME, Intestine; details: for Stability: microsomes, 1 h, 50 µM; outline: as §1
Rattus norvegicus [6] = assay: Antihyperglycemic activity in Wistar rat streptozotocin-nicotinamide-induced diabetic model assessed as reduction of plasma glucose level at 1 mg/kg, po after 1 hr by oral mixed carbohydrate tolerance test; format: functional, organism-based; parameters: dose 1 mg/kg
Outline: (§2)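 Male Wistar rats (8 weeks) given nicotinamide 230 mg/kg i.p., then streptozotocin 85 mg/kg i.v. 15 min later; after 1 week, rats above 250 mg/dL plasma glucose at 1 h in a 2 g/kg glucose tolerance test were used. Overnight-fasted rats were dosed orally in 0.5% CMC, then immediately loaded with 2 g/kg starch/sucrose/lactose (6:3:1). Plasma glucose by glucose oxidase; n = 7; Dunnett's test versus vehicle.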

Rattus norvegicus [7] = assay: Antihyperglycemic activity in po dosed Wistar rat streptozotocin-nicotinamide-induced diabetic model assessed as reduction of plasma glucose level after 1 hr by oral mixed carbohydrate tolerance test; format: functional, organism-based; outline: as §2
[8] = target: T3, Sodium/glucose cotransporter 1 (Rattus norvegicus, UniProt P53790); assay: Inhibition of rat SGLT1 expressed in COS7 cells assessed as reduction of [14C]-AMG uptake; format: cell-based, COS-7
T3 sequence (P53790 whole entry): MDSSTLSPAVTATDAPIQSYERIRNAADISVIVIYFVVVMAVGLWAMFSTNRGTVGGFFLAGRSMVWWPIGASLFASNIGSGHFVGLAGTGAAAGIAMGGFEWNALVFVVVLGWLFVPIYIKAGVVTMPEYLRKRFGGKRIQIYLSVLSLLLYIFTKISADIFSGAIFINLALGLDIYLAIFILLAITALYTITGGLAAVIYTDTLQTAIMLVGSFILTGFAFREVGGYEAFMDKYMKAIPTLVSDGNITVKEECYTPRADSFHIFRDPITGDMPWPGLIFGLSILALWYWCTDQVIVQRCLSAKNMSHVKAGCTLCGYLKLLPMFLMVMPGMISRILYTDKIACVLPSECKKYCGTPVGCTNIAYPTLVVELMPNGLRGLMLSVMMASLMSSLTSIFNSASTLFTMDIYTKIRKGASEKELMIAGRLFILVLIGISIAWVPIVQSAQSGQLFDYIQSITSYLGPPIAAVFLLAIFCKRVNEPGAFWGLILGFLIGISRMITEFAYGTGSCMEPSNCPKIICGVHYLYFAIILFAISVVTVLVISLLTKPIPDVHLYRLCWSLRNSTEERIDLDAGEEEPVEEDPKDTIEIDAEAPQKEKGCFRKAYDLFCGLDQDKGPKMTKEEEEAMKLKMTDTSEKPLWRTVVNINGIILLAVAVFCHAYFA

Rattus norvegicus [9] = assay: Toxicity in Wistar rat assessed as overnight urinary glucose excretion at 10 mg/kg, po; format: organism-based, Urine; parameters: dose 10 mg/kg, route oral; details: in vivo
Outline: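 Male Wistar rats (8 weeks) in metabolic cages, fasted 08:00 to next morning. At 16:00 they received 10 mg/kg orally in 0.5% CMC or vehicle, and urine was collected until 08:00. Urine glucose by glucose oxidase; n = 5; F-test then Student's t or Welch's test versus vehicle.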

[10] = intestinal microsomes, read-out: Stability

| SMILES | IC50 [1] [µM] | further results |
| --- | --- | --- |
| CC(C)c1[nH]nc(O[C@@H]2O[C@H](CO)[C@@H](O)[C@H](O)[C@H]2O)c1Cc1ccccc1 | 2.02 | solubility [2]: 19000 µg/mL (≈ 50.2 mM) |
| Cc1[nH]nc(O[C@@H]2O[C@H](CO)[C@@H](O)[C@H](O)[C@H]2O)c1Cc1ccccc1OCc1ccccc1 | 5.01 |  |
| COc1ccccc1Cc1c(O[C@@H]2O[C@H](CO)[C@@H](O)[C@H](O)[C@H]2O)n[nH]c1C(C)C | 204 |  |
| CC(C)c1[nH]nc(O[C@@H]2O[C@H](CO)[C@@H](O)[C@H](O)[C@H]2O)c1Cc1ccccc1C#N | 65.7 |  |
| Cc1cccc(Cc2c(O[C@@H]3O[C@H](CO)[C@@H](O)[C@H](O)[C@H]3O)n[nH]c2C(C)C)c1 | 5.98 |  |
| CC(C)c1[nH]nc(O[C@@H]2O[C@H](CO)[C@@H](O)[C@H](O)[C@H]2O)c1Cc1cccc(O)c1 | 13.3 |  |
| OC[C@H]1O[C@@H](Oc2[nH]nc(C(F)(F)F)c2Cc2ccc(O)cc2)[C@H](O)[C@@H](O)[C@@H]1O | 0.154 |  |
| CC(C)c1n[nH]c(O[C@@H]2O[C@H](CO)[C@@H](O)[C@H](O)[C@H]2O)c1Cc1ccccc1F | 1.39 |  |
| CC(C)c1[nH]nc(O[C@@H]2O[C@H](CO)[C@@H](O)[C@H](O)[C@H]2O)c1Cc1ccc(O)cc1 | 0.285 |  |
| CC(C)c1[nH]nc(O[C@@H]2O[C@H](CO)[C@@H](O)[C@H](O)[C@H]2O)c1Cc1ccc(F)cc1 | 4.14 |  |
| OC[C@H]1O[C@@H](Oc2n[nH]c(C(F)(F)F)c2Cc2ccccc2O)[C@H](O)[C@@H](O)[C@@H]1O | 14.9 |  |
| CC(C)c1n[nH]c(O[C@@H]2O[C@H](CO)[C@@H](O)[C@H](O)[C@H]2O)c1Cc1ccccc1C(F)(F)F | 60.5 |  |
| OC[C@H]1O[C@@H](Oc2[nH]nc(C(F)(F)F)c2Cc2cccc(OCc3ccccc3)c2)[C@H](O)[C@@H](O)[C@@H]1O | 5.68 |  |
| O=C(CCc1ccc(O)cc1)c1c(O)cc(O)cc1O[C@@H]1O[C@H](CO)[C@@H](O)[C@H](O)[C@H]1O [PHLORIZIN] |  | IC50 [3]: 0.096 µM; Stability [4]: Unstable; Stability [5]: Unstable; Activity (Rattus norvegicus [6]): inactive |
| CC(C)c1[nH]nc(O[C@@H]2O[C@H](CO)[C@@H](O)[C@H](O)[C@H]2O)c1Cc1ccccc1O | 75.9 |  |
| Cc1cc(O)ccc1Cc1c(O[C@@H]2O[C@H](CO)[C@@H](O)[C@H](O)[C@H]2O)n[nH]c1C(C)C |  | Activity (Rattus norvegicus [7]): Dose-dependent effect |

| SMILES | IC50 [1] [µM] | further results |
| --- | --- | --- |
| Cc1ccccc1Cc1c(C(C)C)n[nH]c1O[C@@H]1O[C@H](CO)[C@@H](O)[C@H](O)[C@H]1O | 18.5 |  |
| OC[C@H]1O[C@@H](Oc2[nH]nc(C(F)(F)F)c2Cc2cccc(O)c2)[C@H](O)[C@@H](O)[C@@H]1O | 2.79 |  |
| OC[C@H]1O[C@@H](Oc2n[nH]c(C(F)(F)F)c2Cc2ccccc2OCc2ccccc2)[C@H](O)[C@@H](O)[C@@H]1O | 14 | IC50 [8]: 227 nM; IC50 [3]: 40.8 µM; Stability [4]: Unstable; Stability [5]: Unstable |
| CC(C)c1[nH]nc(O[C@@H]2O[C@H](CO)[C@@H](O)[C@H](O)[C@H]2O)c1Cc1ccc(C#N)cc1 | 3.58 |  |
| Cc1cc(O)ccc1Cc1c(C(C)C)n[nH]c1O[C@@H]1O[C@H](CO)[C@@H](O)[C@H](O)[C@H]1O | 6.89 | IC50 [8]: 183 nM; IC50 [3]: 4.37 µM |
| CCc1[nH]nc(O[C@@H]2O[C@H](CO)[C@@H](O)[C@H](O)[C@H]2O)c1Cc1ccccc1OCc1ccccc1 | 13.9 |  |
| CCc1ccccc1Cc1c(O[C@@H]2O[C@H](CO)[C@@H](O)[C@H](O)[C@H]2O)n[nH]c1C(C)C | 14.1 |  |
| CC(C)(C)c1[nH]nc(O[C@@H]2O[C@H](CO)[C@@H](O)[C@H](O)[C@H]2O)c1Cc1ccccc1OCc1ccccc1 | 64.7 |  |
| CCc1ccc(Cc2c(C(C)C)n[nH]c2O[C@@H]2O[C@H](CO)[C@@H](O)[C@H](O)[C@H]2O)cc1 | 0.068 |  |
| CC(C)c1[nH]nc(O[C@@H]2O[C@H](CO)[C@@H](O)[C@H](O)[C@H]2O)c1Cc1ccccc1OCc1ccccc1 | 74 | IC50 [8]: 308 nM; IC50 [3]: 100 µM; remaining at 0.5 h, 50 µM [4, 10]: 71%; remaining at 1 h, 50 µM [5, 10]: 51%; solubility [2]: 240 µg/mL (≈ 0.495 mM); Activity (Rattus norvegicus [9]): 0.4 mg |
| COc1ccc(Cc2c(O[C@@H]3O[C@H](CO)[C@@H](O)[C@H](O)[C@H]3O)n[nH]c2C(C)C)cc1 | 0.377 |  |
| OC[C@H]1O[C@@H](Oc2n[nH]c(C(F)(F)F)c2Cc2ccc(OCc3ccccc3)cc2)[C@H](O)[C@@H](O)[C@@H]1O | 0.007 |  |
| CCOC(=O)OC[C@H]1O[C@@H](Oc2ccccc2Cc2ccc(OC)cc2)[C@H](O)[C@@H](O)[C@@H]1O [SERGLIFLOZIN ETABONATE] |  | Activity (Rattus norvegicus [9]): 53.3 mg |
| OC[C@H]1O[C@@H](Oc2n[nH]c(C(F)(F)F)c2Cc2ccccc2)[C@H](O)[C@@H](O)[C@@H]1O | 0.342 |  |
| Cc1ccc(Cc2c(O[C@@H]3O[C@H](CO)[C@@H](O)[C@H](O)[C@H]3O)n[nH]c2C(C)C)cc1 | 0.231 |  |
| OC[C@H]1O[C@@H](Oc2n[nH]c(C3CC3)c2Cc2ccccc2OCc2ccccc2)[C@H](O)[C@@H](O)[C@@H]1O | 156 |  |

— ChEMBL document CHEMBL2157910, “Structure-activity relationship studies of 4-benzyl-1H-pyrazol-3-yl β-d-glucopyranoside derivatives as potent and selective sodium glucose co-transporter 1 (SGLT1) inhibitors with therapeutic activity on postprandial hyperglycemia” (Bioorg Med Chem, 2012)
